ChEMBL document CHEMBL1154892, “Saponins and polyphenols from Fadogia ancylantha (makoni tea)” (J Nat Prod, 2010)
Converted amounts (≈) assume the structure as drawn. The source made the active and inactive calls. No cut-off for these calls is given here.

Assays:
[1] = test system: Radical scavenging activity; experiment: Antioxidant activity assessed as DPPH radical scavenging activity after 10 mins; type: functional
In short: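 Methanolic sample solution added to DPPH solution (0.025 g/L in MeOH, prepared daily); vehicle alone in control tubes; absorbance read at 515 nm 10 min after start. α-Tocopherol positive control. Triplicate runs; EC50 calculated by Litchfield and Wilcoxon method.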

Staphylococcus aureus [2] = experiment: Antibacterial activity against Staphylococcus aureus ATCC 6538 after 24 hrs by broth microdilution method; type: functional; settings: ATCC 6538, 24 h
In short: (§1)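 Broth microdilution in 96-well plates, in duplicate, following NCCLS (2001); ATCC Gram-positive and Gram-negative bacteria, a yeast and a mold. MIC taken as lowest concentration inhibiting microbial growth after 24 h.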

[3] = test system: Staphylococcus epidermidis; experiment: Antibacterial activity against Staphylococcus epidermidis ATCC 12228 after 24 hrs by broth microdilution method; type: functional; settings: ATCC 12228, 24 h; in short: as §1
Bacillus spizizenii [4] = experiment: Antibacterial activity against Bacillus spizizenii ATCC 6633 after 24 hrs by broth microdilution method; type: functional; settings: ATCC 6633, 24 h; in short: as §1
Pseudomonas aeruginosa [5] = experiment: Antibacterial activity against Pseudomonas aeruginosa ATCC 9027 after 24 hrs by broth microdilution method; type: functional; in short: as §1
Escherichia coli [6] = experiment: Antibacterial activity against Escherichia coli ATCC 8739 after 24 hrs by broth microdilution method; type: functional; in short: as §1
Candida albicans [7] = experiment: Antifungal activity against Candida albicans ATCC 10231 after 24 hrs by broth microdilution method; type: functional; settings: ATCC 10231, 24 h; in short: as §1
Aspergillus niger [8] = experiment: Antifungal activity against Aspergillus niger ATCC 16404 after 24 hrs by broth microdilution method; type: functional; settings: ATCC 16404, 24 h; in short: as §1
Staphylococcus aureus [9] = experiment: Antibacterial activity against Staphylococcus aureus ATCC 6538 after 48 hrs by broth microdilution method; type: functional; settings: ATCC 6538, 48 h
In short: (§2)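 Broth microdilution in 96-well plates, in duplicate, per NCCLS (2001), ATCC strains. MBC taken as lowest concentration at which no microbial cell survived after 48 h incubation (bacteria) or 5 days (yeast and mold).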

[10] = test system: Staphylococcus epidermidis; experiment: Antibacterial activity against Staphylococcus epidermidis ATCC 12228 after 48 hrs by broth microdilution method; type: functional; settings: ATCC 12228, 48 h; in short: as §2
Bacillus spizizenii [11] = experiment: Antibacterial activity against Bacillus spizizenii ATCC 6633 after 48 hrs by broth microdilution method; type: functional; settings: ATCC 6633, 48 h; in short: as §2
Pseudomonas aeruginosa [12] = experiment: Antibacterial activity against Pseudomonas aeruginosa ATCC 9027 after 48 hrs by broth microdilution method; type: functional; in short: as §2
Escherichia coli [13] = experiment: Antibacterial activity against Escherichia coli ATCC 8739 after 48 hrs by broth microdilution method; type: functional, organism-based; in short: as §2
Candida albicans [14] = experiment: Antifungal activity against Candida albicans ATCC 10231 after 5 days by broth microdilution method; type: functional; in short: as §2
Aspergillus niger [15] = experiment: Antifungal activity against Aspergillus niger ATCC 16404 after 5 days by broth microdilution method; type: functional; in short: as §2

EC50 [1] | MIC (Staphylococcus aureus [2]) | MIC [3] | MIC (Bacillus spizizenii [4]) | MIC (Pseudomonas aeruginosa [5]; ATCC 9027, 24 h) | MIC (Escherichia coli [6]) | MIC (Candida albicans [7]) | MIC (Aspergillus niger [8]) | MIC (Pseudomonas aeruginosa [5]) | MIC (Escherichia coli [6]; ATCC 8739, 24 h) | SMILES | MBC (Staphylococcus aureus [9]) | MBC [10] | MBC (Bacillus spizizenii [11]) | MBC (Pseudomonas aeruginosa [12]) | MBC (Escherichia coli [13]) | MBC (Candida albicans [14]) | MBC (Aspergillus niger [15]) | MBC (Pseudomonas aeruginosa [12]; ATCC 9027, 48 h) | MBC (Candida albicans [14]; ATCC 10231, 120 h) | MBC (Aspergillus niger [15]; ATCC 16404, 120 h)
28.4 µg/mL (≈ 0.0657 mM) | 2000 µg/mL (≈ 4.63 mM) | 500 µg/mL (≈ 1.16 mM) | 1000 µg/mL (≈ 2.31 mM) | 4000 µg/mL (≈ 9.25 mM) | inactive | 4000 µg/mL (≈ 9.25 mM) | 1000 µg/mL (≈ 2.31 mM) |  |  | O=c1cc(-c2ccc(O)c(O)c2)oc2cc(O[C@@H]3O[C@H](CO)[C@@H](O)[C@H](O)[C@H]3O)ccc12 | 4000 µg/mL (≈ 9.25 mM) | 4000 µg/mL (≈ 9.25 mM) | 1000 µg/mL (≈ 2.31 mM) | inactive | inactive | inactive | inactive |  |  | 
10.1 µg/mL (≈ 0.0234 mM) |  |  |  |  |  |  |  |  |  | Cc1c(C)c2c(c(C)c1O)CC[C@@](C)(CCC[C@H](C)CCC[C@H](C)CCCC(C)C)O2 [ALPHA-TOCOPHEROL] |  |  |  |  |  |  |  |  |  | 
> 1000 µg/mL | 4000 µg/mL (≈ 9.51 mM) | 1000 µg/mL (≈ 2.38 mM) | 120 µg/mL (≈ 0.285 mM) |  |  | 4000 µg/mL (≈ 9.51 mM) | 120 µg/mL (≈ 0.285 mM) | inactive | 2000 µg/mL (≈ 4.76 mM) | O=C(CCc1ccc(O)cc1)c1ccc(O[C@@H]2O[C@H](CO)[C@@H](O)[C@H](O)[C@H]2O)cc1O [CONFUSOSIDE] | 4000 µg/mL (≈ 9.51 mM) | 2000 µg/mL (≈ 4.76 mM) | 1000 µg/mL (≈ 2.38 mM) | inactive | inactive | inactive | inactive |  |  | 
> 1000 µg/mL | 120 µg/mL (≈ 0.465 mM) | 250 µg/mL (≈ 0.968 mM) | 120 µg/mL (≈ 0.465 mM) | 2000 µg/mL (≈ 7.74 mM) |  | 1000 µg/mL (≈ 3.87 mM) | 120 µg/mL (≈ 0.465 mM) |  | 4000 µg/mL (≈ 15.5 mM) | O=C(CCc1ccc(O)cc1)c1ccc(O)cc1O [DAVIDIGENIN] | 500 µg/mL (≈ 1.94 mM) | 500 µg/mL (≈ 1.94 mM) | 500 µg/mL (≈ 1.94 mM) |  | inactive |  | inactive | 4000 µg/mL (≈ 15.5 mM) | 2000 µg/mL (≈ 7.74 mM) | 
20.4 µg/mL (≈ 0.0439 mM) | 4000 µg/mL (≈ 8.61 mM) | 1000 µg/mL (≈ 2.15 mM) | 1000 µg/mL (≈ 2.15 mM) |  | inactive | 4000 µg/mL (≈ 8.61 mM) | 2000 µg/mL (≈ 4.31 mM) | inactive |  | O=c1c(O[C@@H]2O[C@H](CO)[C@@H](O)[C@H](O)[C@H]2O)c(-c2ccc(O)c(O)c2)oc2cc(O)cc(O)c12 [ISOQUERCETIN] | 4000 µg/mL (≈ 8.61 mM) | 4000 µg/mL (≈ 8.61 mM) | 2000 µg/mL (≈ 4.31 mM) | inactive | inactive | inactive |  |  |  | 4000 µg/mL (≈ 8.61 mM)
